Results from ChEMBL document CHEMBL1240373, “Glycerol monolaurate inhibits Candida and Gardnerella vaginalis in vitro and in vivo but not Lactobacillus” (Antimicrob Agents Chemother, 2010).
Activity calls are given as the source filed them.

Legend:
Candida albicans [1] = assay: Antifungal activity against Candida albicans SC5314 assessed as => 3-log drop in number of fungal CFU/ml at 100 ug/ml after 4 to 8 hrs; assay type: functional, organism-based
Procedure, shortened: (§1)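 Candida species (C. albicans SC5314 and clinical isolates, C. glabrata, C. kefyr, C. parapsilosis, C. tropicalis, C. krusei) grown 24 h at 37°C with 200 rpm shaking in 25 ml Todd Hewitt broth with GML at 0, 50, 100 or 500 μg/ml. CFU were counted at time points by serial dilution and plating. Fungicidal was defined as a ≥3-log CFU/ml drop.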

Nakaseomyces glabratus = assay: Antifungal activity against Candida glabrata assessed as => 3-log drop in number of fungal CFU/ml at 500 ug/ml after 4 to 8 hrs; assay type: functional, organism-based; procedure, shortened: as §1
Kluyveromyces marxianus = assay: Antifungal activity against Candida pseudotropicalis kefyr assessed as => 3-log drop in number of fungal CFU/ml at 100 ug/ml after 4 to 8 hrs; assay type: functional, organism-based; procedure, shortened: as §1
Candida parapsilosis = assay: Antifungal activity against Candida parapsilosis assessed as => 3-log drop in number of fungal CFU/ml at 500 ug/ml after 4 to 8 hrs; assay type: functional, organism-based; procedure, shortened: as §1
Candida tropicalis = assay: Antifungal activity against Candida tropicalis assessed as => 3-log drop in number of fungal CFU/ml at 500 ug/ml after 4 to 8 hrs; assay type: functional, organism-based; procedure, shortened: as §1
Pichia kudriavzevii = assay: Antifungal activity against Candida krusei assessed as => 3-log drop in number of fungal CFU/ml at 500 ug/ml after 4 to 8 hrs; assay type: functional, organism-based; procedure, shortened: as §1
Candida albicans [2] = assay: Antifungal activity against Candida albicans SC5314 clinical isolate at 100 ug/ml after 24 hrs; assay type: functional, organism-based; procedure, shortened: as §1
Gardnerella vaginalis [3] = assay: Antibacterial activity against Gardnerella vaginalis assessed as => 3-log drop in number of fungal CFU/ml at 1 to 10 ug/ml after 24 hrs; assay type: functional, organism-based
Candida [4] = assay: Antifungal activity against Candida-mediated vaginal infection in woman at 0.5% treated via intravaginal gels every 12 hrs for 2 days measured post application; assay type: functional, organism-based; details: Vagina
Procedure, shortened: (§2)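 Double-blind randomized study. Women self-applied intravaginal gel (warming-gel vehicle) with 0, 0.5 or 5% GML every 12 h for 2 days. Swabs were taken before and just after the first dose and 12 h after the last dose, placed in 1 ml Todd Hewitt broth, serially diluted and plated on chocolate agar (37°C, 7% CO2, up to 3 days). Organisms were identified by colony features as CFU/ml secretions, visit 1 vs visit 2. Detection limit 10^2 CFU/ml.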

Gardnerella vaginalis [5] = assay: Antibacterial activity against Gardnerella vaginalis-mediated vaginal infection in woman at 0.5% treated via intravaginal gels every 12 hrs for 2 days measured post application; assay type: functional, organism-based; details: Vagina; procedure, shortened: as §2
Lactobacillus [6] = assay: Antibacterial activity against Lactobacillus-mediated vaginal infection in woman at 0.5% treated via intravaginal gels every 12 hrs for 2 days measured post application; assay type: functional; details: Vagina; procedure, shortened: as §2
Candida [7] = assay: Antifungal activity against Candida-mediated vaginal infection in woman at 5% treated via intravaginal gels every 12 hrs for 2 days measured post application; assay type: functional, organism-based; details: Vagina; procedure, shortened: as §2
Gardnerella vaginalis [8] = assay: Antibacterial activity against Gardnerella vaginalis-mediated vaginal infection in woman at 5% treated via intravaginal gels every 12 hrs for 2 days measured post application; assay type: functional, organism-based; details: Vagina; procedure, shortened: as §2
Lactobacillus [9] = assay: Antibacterial activity against Lactobacillus-mediated vaginal infection in woman at 5% treated via intravaginal gels every 12 hrs for 2 days measured post application; assay type: functional; details: Vagina; procedure, shortened: as §2
Gardnerella vaginalis [10] = assay: Antibacterial activity against Gardnerella vaginalis-mediated vaginal infection in woman assessed as effect on vaginal pH at 0.5% treated via intravaginal gels every 12 hrs for 2 days measured post application; assay type: functional, organism-based; details: Vagina
Procedure, shortened: (§3)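 Women self-applied vaginal gels containing 0, 0.5 or 5% GML in a warming-gel vehicle every 12 h for 2 days. Vaginal pH was measured at visit 1 (before the first dose) and visit 2, and the two visits were compared.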

Gardnerella vaginalis [11] = assay: Antibacterial activity against Gardnerella vaginalis-mediated vaginal infection in woman assessed as effect on vaginal pH at 5% treated via intravaginal gels every 12 hrs for 2 days measured post application; assay type: functional, organism-based; details: Vagina; procedure, shortened: as §3
Lactobacillus [12] = assay: Antibacterial activity against Lactobacillus-mediated vaginal infection in woman assessed as effect on vaginal pH at 0.5% treated via intravaginal gels every 12 hrs for 2 days measured post application; assay type: functional; details: Vagina; procedure, shortened: as §3
Lactobacillus [13] = assay: Antibacterial activity against Lactobacillus-mediated vaginal infection in woman assessed as effect on vaginal pH at 5% treated via intravaginal gels every 12 hrs for 2 days measured post application; assay type: functional; details: Vagina; procedure, shortened: as §3
Candida [14] = assay: Antifungal activity against Candida-mediated vaginal infection in woman assessed as effect on vaginal pH at 0.5% treated via intravaginal gels every 12 hrs for 2 days measured post application; assay type: functional, organism-based; details: Vagina; procedure, shortened: as §3
Candida [15] = assay: Antifungal activity against Candida-mediated vaginal infection in woman assessed as effect on vaginal pH at 5% treated via intravaginal gels every 12 hrs for 2 days measured post application; assay type: functional, organism-based; details: Vagina; procedure, shortened: as §3
Homo sapiens [16] = species on record: Homo sapiens; assay: Toxicity in woman with Candida-mediated vaginal infection assessed as adverse events at 5% treated via intravaginal gels every 12 hrs for 2 days measured post application; assay type: organism-based, Vagina; details: in vivo, other
Homo sapiens [17] = species on record: Homo sapiens; assay: Toxicity in woman with Gardnerella vaginalis-mediated vaginal infection assessed as adverse events at 5% treated via intravaginal gels every 12 hrs for 2 days measured post application; assay type: organism-based, Vagina; details: in vivo, other
Homo sapiens [18] = species on record: Homo sapiens; assay: Toxicity in woman with vaginal infection assessed as adverse events at 5% treated via intravaginal gels every 12 hrs for 2 days measured post application; details: in vivo, other

Measured: Activity

CCCCCCCCCCCC(=O)OCC(O)CO (stereo not drawn) [GLYCEROL MONOLAURATE]
Non-toxic: Homo sapiens [16] | Homo sapiens [17] | Homo sapiens [18]
inactive: Lactobacillus [6] | Lactobacillus [9] | Gardnerella vaginalis [10] | Gardnerella vaginalis [11] | Lactobacillus [12] | Lactobacillus [13] | Candida [14] | Candida [15]
active: Candida albicans [1] | Nakaseomyces glabratus | Kluyveromyces marxianus | Candida parapsilosis | Candida tropicalis | Pichia kudriavzevii | Candida albicans [2] | Gardnerella vaginalis [3] | Candida [4] | Gardnerella vaginalis [5] | Candida [7] | Gardnerella vaginalis [8]
